Calls of active or inactive are those of the source. The calls are words filed in the database; no cut-off is given here. A value given as a limit tells only on which side of the number the result lay.

Common to all, as to type: functional, cell-based
For experiment [1], the system named is PC-3. Description: Cytotoxicity in human PC3 cells assessed as growth inhibition after 72 hrs by XTT assay. The following applies: PC-3, 72 h. The gist of the method: (§1)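 XTT assay after 72 h continuous compound exposure. IC50 is the concentration that inhibits growth to 50% of the DMSO vehicle-treated control. It was calculated by sigmoidal fitting of dose-response curves. Values are mean ± standard error of 3 independent experiments.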
On the technique in general: Tetrazolium assays rely on reduction of a dye to a coloured formazan, in cell work by metabolically active cells.

The test system of experiment [2] is MOLT-4. The experiment can be described thus: Cytotoxicity in human MOLT4 cells assessed as growth inhibition after 72 hrs by XTT assay. To be noted: MOLT-4, 72 h. The gist of the method: as §1
The nature of experiment [3]: Cytotoxicity in human JeKo1 cells assessed as growth inhibition after 72 hrs by XTT assay. The following applies: JeKo-1, 72 h. The gist of the method:
as §1

The test system of experiment [4] is NCI-H226. The experiment can be described thus: Cytotoxicity in human NCI-H226 cells assessed as growth inhibition after 72 hrs by XTT assay. To be noted: NCI-H226, 72 h. The gist of the method:
as §1

The subject of experiment [5] is SK-MEL-2. The experiment can be described thus: Cytotoxicity in human SK-MEL-2 cells assessed as growth inhibition after 72 hrs by XTT assay. The following applies: SK-MEL-2, 72 h. The gist of the method: as §1
The subject of experiment [6] is SK-MEL-2. The experiment can be described thus: Modulation of MDM2 mRNA splicing in human SK-MEL-2 cells assessed as formation of two spliced MDM2 mRNA variants at 100 uM after 6 hrs by blotting assay. The gist of the method:
(§2)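 SK-MEL-2 melanoma cells were exposed to DMSO vehicle or to the designated compound concentrations for 6 hours. MDM2 mRNA was then examined for the properly spliced form and for alternatively spliced variant forms.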

Experiment [7] has as its system SK-MEL-2. Description: Modulation of MDM2 mRNA splicing in human SK-MEL-2 cells assessed as increase in properly spliced MDM2 mRNA at 10 to 25 uM after 6 hrs by blotting assay. The gist of the method:
as §2

For experiment [8], the system named is MCF7. The experiment can be described thus: Cytotoxicity in human MCF7 cells assessed as growth inhibition after 72 hrs by XTT assay. The following applies: MCF7, 72 h. The gist of the method: as §1
Experiment [9] deals with SK-MEL-2. Description: Modulation of MDM2 mRNA splicing in human SK-MEL-2 cells assessed as formation of two spliced MDM2 mRNA variants at 10 uM after 6 hrs by blotting assay. The gist of the method: as §2
Experiment [10] has as its system SK-MEL-2. The experiment can be described thus: Modulation of MDM2 mRNA splicing in human SK-MEL-2 cells assessed as increase in properly spliced MDM2 mRNA at 1 uM after 6 hrs by blotting assay. The gist of the method:
as §2

Experiment [11] deals with SK-MEL-2. The experiment can be described thus: Modulation of MDM2 mRNA splicing in human SK-MEL-2 cells assessed as increase in properly spliced MDM2 mRNA at 10 to 100 uM after 6 hrs by blotting assay. The gist of the method:
as §2

Experiment [12] concerns SK-MEL-2. Description: Modulation of MDM2 mRNA splicing in human SK-MEL-2 cells assessed as formation of two spliced MDM2 mRNA variants at 10 to 100 uM after 6 hrs by blotting assay. The gist of the method: as §2

The term IC50 denotes the concentration that inhibits the measured activity by half. Consider `CC(=O)O[C@H]1/C=C/C[C@@H](/C(C)=C/C=C/CC[C@H]2O[C@@H]2C[C@H](C)O[Si](C)(C)C(C)(C)C)OC(=O)CCCC[C@@]1(C)O`, for which the IC50 is 18 µM in [1]; 15.5 µM in experiment [2]; 11.6 µM in experiment [3]; above 20 µM in experiment [4]; 10.7 µM in [5]; 19.2 µM in [8]. Further, the result in experiment [6] and in [7] was Active.

Regarding `CC(/C=C/[C@H]1OC(C)(C)C[C@@]2(CO2)[C@@H]1O)=C\C[C@H]1OC[C@@H](NC(=O)/C=C\[C@H](C)OC(=O)C(C)C)CO1`, the IC50 is 4.16 µM in experiment [1]; 0.66 µM in [2]; 0.29 µM in experiment [3]; above 10 µM in experiment [4]; 0.7 µM in [5]; 1.69 µM in experiment [8]. Also, the result in experiment [9] and in experiment [10] was Active.

Turning to `CC(=O)O[C@@H](C)/C=C\C(=O)N[C@H]1CC[C@@H](C/C=C(C)/C=C/[C@H]2OC(C)(C)C[C@@]3(CO3)[C@@H]2O)CC1`, the IC50 in experiment [1] is 2.02 µM; in experiment [2], 0.18 µM; in [3] it was 0.11 µM; in experiment [4] it was above 10 µM; in [5] it was 0.39 µM; in experiment [8], 0.72 µM.

For `COc1ccc(COC/C=C(\C)[C@@H]2C/C=C/[C@H](OC(C)=O)[C@](C)(O)CCCCC(=O)O2)cc1`, in [11], the result was Active. For the same molecule, the IC50 in experiment [5] was above 20 µM. Moreover, in experiment [12], the outcome was inactive.

Take `CC(=O)O[C@H]1/C=C/C[C@@H](/C(C)=C/C=C/CC[C@H]2O[C@@H]2C[C@H](C)O)OC(=O)CCCC[C@@]1(C)O` (mixture of isomers): the IC50 in [1], in [3] and in experiment [5] was above 20 µM throughout.
